Data set [1] deals with SK-OV-3. Briefly: Antiproliferative activity against human SKOV3 cells infected with 10 pfu/cell retrovirus after 18 hrs. As to conditions: SK-OV-3, 18 h. It counts as functional, cell-based.
Data set [2] concerns V79. Put plainly: Ratio for antiproliferative activity against NTR- V79 cells to NTR+ V79 cells after 1 hr. Format: functional, cell-based, Cricetulus griseus. An outline of the steps:
(§1)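 Same stable NTR⁺ and vector-only NTR⁻ V79 pair, seeded 1000 cells/well and recovered 24 h. Cells exposed to drug for 1 h only, initially up to 100 µM, then given drug-free medium. SRB viability was read 3 days after drug addition. IC50 is the concentration giving 50% of control cell number; ratio is NTR⁻/NTR⁺.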

Data set [3] relates to SK-OV-3. Briefly: Ratio for antiproliferative activity against NTR- SKOV3 cells to NTR+ SKOV3 cells after 18 hrs. It counts as functional, Homo sapiens. Put shortly: (§2)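 SKOV3 ovarian carcinoma cells stably transduced with a retroviral NTR vector and selected with 1 mg/mL G418, compared with parental SKOV3. Plated at 20 000 cells/well and allowed to adhere 24 h. Prodrug range given for 18 h, then replaced with drug-free medium. MTT survival read 2 days later. Ratio is NTR⁻/NTR⁺ IC50.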

The subject of data set [4] is V79. Put plainly: Antiproliferative activity against NTR expressing chinese hamster V79 cells after 72 hrs. Format: functional, cell-based, Cricetulus griseus. An outline of the steps:
(§3)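 V79 Chinese hamster fibroblasts: NTR⁺ cells stably transfected with a bicistronic NTR/puromycin-resistance vector and kept under puromycin selection; vector-only NTR⁻ controls. Seeded 1000 cells/well, recovered 24 h, then exposed to serially diluted drug for 3 days at 37 °C, initially up to 100 µM. SRB stain read at 570 nm. IC50 interpolated; ratio is NTR⁻/NTR⁺ IC50.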

Data set [5] relates to SK-OV-3. Put plainly: Ratio for antiproliferative activity against NTR- SKOV3 cells to NTR+ SKOV3 cells infected with 10 pfu/cell retrovirus after 18 hrs. It counts as functional, Homo sapiens.
Data set [6] concerns SK-OV-3. Put plainly: Antiproliferative activity against human SKOV3 cells after 18 hrs. It counts as functional, cell-based. Put shortly: as §2
For data set [7], the system named is V79. Briefly: Ratio for antiproliferative activity against NTR- V79 cells to NTR+ V79 cells after 72 hrs. It counts as functional, Cricetulus griseus. An outline of the steps: as §3
Data set [8] relates to SK-OV-3. Put plainly: Antiproliferative activity against human SKOV3 cells infected with 100 pfu/cell retrovirus after 18 hrs. It counts as functional, cell-based.
The subject of a further data set is nitroreductase. Put plainly: (§4) Half life in phosphate buffer at pH 7 at 37 degC assessed as reduction by Escherichia coli nitroreductase by NR assay. It counts as ADME. As to conditions: Escherichia coli, Escherichia coli nitroreductase in phosphate buffer. Put shortly: (§5)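 Substrate at 0.2 mM with 1 mM NADH in 10 mM sodium phosphate buffer, pH 7.0, at 37 °C. Reaction started by adding 1.8 µg E. coli nitroreductase; 2 mM cysteine added for one compound. Aliquots taken at intervals, quenched with acetonitrile, frozen, then analysed by HPLC. Half-life calculated from substrate disappearance.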

Data set [9] relates to V79. Briefly: Antiproliferative activity against chinese hamster V79 cells after 1 hr. It counts as functional, cell-based. As to conditions: Cricetulus griseus, V79, 1 h. An outline of the steps: as §1
Data set [10] has as its system V79. Put plainly: Antiproliferative activity against chinese hamster V79 cells after 72 hrs. It counts as functional, cell-based, Cricetulus griseus. Put shortly: as §3
Data set [11] relates to V79. Put plainly: Antiproliferative activity against NTR expressing chinese hamster V79 cells after 1 hr. It counts as functional, cell-based, Cricetulus griseus. Put shortly: as §1
The test system of data set [12] is SK-OV-3. Briefly: Antiproliferative activity against NTR expressing human SKOV3 cells after 18 hrs. It counts as functional, cell-based. Put shortly: as §2
Data set [13] concerns SK-OV-3. Put plainly: Ratio for antiproliferative activity against NTR- SKOV3 cells to NTR+ SKOV3 cells infected with 100 pfu/cell retrovirus after 18 hrs. It counts as functional, Homo sapiens.
Data set [14] is described as follows: as §4. It counts as ADME. As to conditions: buffer. An outline of the steps: as §5
In data set [15] the test system is SK-OV-3. Put plainly: Antiproliferative activity against NTR expressing human SKOV3 cells […] after 18 hrs. Format: functional, cell-based.

As usually defined, the IC50 is the concentration at which inhibition is half-maximal. A higher IC50 goes with a need for much substance. The term half-life denotes how long it takes for the measured level to halve. In the case of `NP(=O)(OCc1ccc([N+](=O)[O-])cc1)N(CCCl)CCCl` (racemic), the IC50 with SK-OV-3 [1] is above 1000 µM; in the data set with V79 [4] (Cricetulus griseus, V79, 72 h), 0.4 nM; in the data set on SK-OV-3 [6] (Homo sapiens, SK-OV-3, 18 h), above 890 µM; in the data set on SK-OV-3 [8] (Homo sapiens, SK-OV-3, 18 h), above 1 mM; with V79 [9], above 100 µM; with V79 [10] (Cricetulus griseus, V79, 72 h) it was 67 µM. Besides, the concentration for half-maximal inhibition (IC50) with V79 [11] (Cricetulus griseus, V79, 1 h) amounted to 10 nM; with SK-OV-3 [12] (Homo sapiens, SK-OV-3, 18 h), 160 nM. Moreover, the Ratio is on record as above 10000 with V79 [2]; above 5600 with SK-OV-3 [3]; above 160 in the data set on SK-OV-3 [5]; 170000 in the data set on V79 [7]; above 830 with SK-OV-3 [13]. The half-life with nitroreductase was 2.3 min.

Regarding `O=[N+]([O-])c1ccc(C2CCNP(=O)(N(CCCl)CCCl)N2)cc1` (racemic; cis), the concentration for half-maximal inhibition (IC50) with V79 [4] (v79) stood at 4600 nM; in the data set with V79 [10] (Cricetulus griseus, V79, 72 h), 56.8 µM. The Ratio in the data set on V79 [7] was 12. The half-life in the data set with nitroreductase came to 6.4 min.

`O=[N+]([O-])c1ccc(C2CCOP(=O)(N(CCCl)CCCl)N2)cc1` (racemic; cis): the Ratio in the data set with SK-OV-3 [3] is listed as above 1.9; in the data set on V79 [7], above 2.2; with SK-OV-3 [13], above 1.9. In addition, the figures for the IC50 in the data set with V79 [4] (v79), with SK-OV-3 [12] (sk-ov-3) and in the data set on SK-OV-3 [15] (sk-ov-3) were 45300 nM, 530000 nM and 530 µM, respectively. For the same molecule, the T1/2 in data set [14] came to 11.9 min.

`O=[N+]([O-])c1ccc(C2CCNP(=O)(N(CCCl)CCCl)O2)cc1` (racemic; cis): the Ratio in the data set on V79 [2] is reported as above 290; with SK-OV-3 [3], above 440; in the data set with V79 [7] it was 29000; with SK-OV-3 [13] it was 150. Also, the IC50 is 29 nM in the data set on V79 [4] (v79); above 930 µM with SK-OV-3 [6] (sk-ov-3); 0.68 mM in the data set with SK-OV-3 [8] (sk-ov-3); 832 µM in the data set on V79 [10] (v79); 340 nM in the data set with V79 [11] (v79); 4.7 µM with SK-OV-3 [15] (sk-ov-3). The T1/2 in data set [14] is 5.2 min.

As for `O=[N+]([O-])c1ccc(C2CCNP(=O)(N(CCCl)CCCl)N2)cc1` (racemic; trans), the IC50 is 48300 nM with V79 [4] (v79) and above 100 µM with V79 [10] (v79). For the same molecule, the Ratio in the data set with V79 [7] was above 2.1. Further, the T1/2 in data set [14] amounted to 4.2 min.

As to `O=[N+]([O-])c1ccc(C2CCOP(=O)(N(CCCl)CCCl)N2)cc1` (racemic; trans), the Ratio in the data set with SK-OV-3 [3] was above 4.8; in the data set with V79 [7] it was above 1.9; in the data set with SK-OV-3 [13], above 4.5. In addition, the 50% inhibitory concentration (IC50) is 51500 nM in the data set with V79 [4] (Cricetulus griseus, V79, 72 h); above 1000 µM in the data set on SK-OV-3 [6] (Homo sapiens, SK-OV-3, 18 h); above 1 mM with SK-OV-3 [8] (Homo sapiens, SK-OV-3, 18 h); above 100 µM with V79 [10] (Cricetulus griseus, V79, 72 h); 210000 nM in the data set with SK-OV-3 [12] (sk-ov-3); 220 µM in the data set with SK-OV-3 [15] (sk-ov-3). Further, in [14], the T1/2 is 2.9 min.

For the molecule `O=[N+]([O-])c1ccc(C2CCNP(=O)(N(CCCl)CCCl)O2)cc1` (racemic; trans), the Ratio with V79 [2] is on record as above 590; in the data set on SK-OV-3 [3], 270; in the data set on V79 [7], 23000; in the data set with SK-OV-3 [13], above 200. Moreover, the IC50 was 27 nM with V79 [4] (Cricetulus griseus, V79, 72 h); 570 µM with SK-OV-3 [6] (Homo sapiens, SK-OV-3, 18 h); above 1 mM in the data set on SK-OV-3 [8] (Homo sapiens, SK-OV-3, 18 h); above 100 µM in the data set with V79 [9]; 608 µM with V79 [10] (Cricetulus griseus, V79, 72 h); 170 nM with V79 [11] (Cricetulus griseus, V79, 1 h). Further, the IC50 in the data set with SK-OV-3 [12] (Homo sapiens, SK-OV-3, 18 h) is 2100 nM; in the data set with SK-OV-3 [15] (Homo sapiens, SK-OV-3, 18 h), 5 µM. Further, the half-life in the data set with nitroreductase is 3.9 min.

Turning to `O=P1(N(CCCl)CCCl)NC(OO)CCO1` (stereo not given) [PERFOSFAMIDE], the IC50 worked out at 2700 nM with V79 [4] (Cricetulus griseus, V79, 72 h) and 3.1 µM in the data set on V79 [10] (Cricetulus griseus, V79, 72 h). Also, the Ratio in the data set with V79 [7] is 1.1.

As for `NC(=O)c1cc(N2CC2)c([N+](=O)[O-])cc1[N+](=O)[O-]` [TRETAZICAR], the half-inhibitory concentration (IC50) was 625 µM with SK-OV-3 [1]; 36 nM in the data set on V79 [4] (Cricetulus griseus, V79, 72 h); above 790 µM in the data set with SK-OV-3 [6] (Homo sapiens, SK-OV-3, 18 h); above 1 mM in the data set on SK-OV-3 [8] (Homo sapiens, SK-OV-3, 18 h); above 100 µM with V79 [9]; 254 µM with V79 [10] (Cricetulus griseus, V79, 72 h). Also, the IC50 with V79 [11] (Cricetulus griseus, V79, 1 h) was determined as 310 nM; with SK-OV-3 [12] (Homo sapiens, SK-OV-3, 18 h), 2000 nM. In addition, the Ratio in the data set with V79 [2] is recorded as above 320; in the data set on SK-OV-3 [3] it was above 400; with SK-OV-3 [5], 12; in the data set with V79 [7] it was 7100; in the data set with SK-OV-3 [13], above 210. Further, the half-life in the data set on nitroreductase was found to be 5 min.

These data come from ChEMBL document CHEMBL1138079 (J Med Chem, 2006).
